Three compounds from PMC9930943 (Asian Pacific Journal of Cancer Prevention : APJCP, 2022) can be followed below.

Like-named read-outs stand apart in the source and are kept apart here.

For assay [1], the system named is U-87MG cells. Kind of assay: MTT cell viability assay, U-87MG. In kind it is cell-based. The conditions noted are these: Homo sapiens. In outline:
(§1)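 U-87MG (RPMI-1640, 7.5 × 10³ cells/well, 24 h attachment) and AGO1522 (low-glucose DMEM) grown with 10% FBS and pen/strep at 37°C, 5% CO₂. DMSO stocks diluted in medium to 3, 6.25, 12.5, 25, 50 and 100 µM, for 24 and 48 h. MTT 5 mg/ml for 4 h, formazan dissolved in DMSO, A570 nm. Viability relative to untreated cells; IC50 calculated. Triplicates, three experiments.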

The test system of the next assay is AGO1522 cells. In words: MTT cell viability assay, AGO1522. In kind it is cell-based, human. The settings on record: for IC50: Homo sapiens, Skin fibroblast. In short, it runs like this: as §1
For orientation: Tetrazolium assays rely on reduction of a dye to a coloured formazan, in cell work by metabolically active cells.

In assay [2] the test system is caspase-3 activity in U-87MG cells. Kind of assay: Caspase-3/CPP32 fluorometric activity assay. The settings on record: 11.91 µM, 24 hours (method: 12 hours), P<0.01. In kind it is cell-based, human.
Assay [3] relates to intracellular ROS in U-87MG cells. Kind of assay: Intracellular ROS assay with DCFH-DA probe. The format is cell-based, human. The settings on record: 11.91 M (so in the source), 12 hours, P < 0.01. In outline: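 6 × 10⁵ U-87MG cells/well attached for 24 h, then given 11.91 µM for 12 h. Loaded with DCFH-DA (10 µM final) in serum-free medium for 30 min at 37°C in the dark and washed twice with RPMI 1640. DCF fluorescence of 1 × 10⁴ cells read on a fluorescence plate reader as RFU. Three independent experiments.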

The subject of assay [4] is U-87MG cells. Kind of assay: PI staining cell cycle analysis by flow cytometry. The settings on record: 11.91 µM, 24 hours. The format is cell-based, human. In short, it runs like this: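 6 × 10⁵ U-87MG cells/well attached for 24 h, then given 11.91 µM for 24 h. Detached with trypsin-EDTA at 37°C for 2 min, fixed in cold 70% ethanol for 1 h. Stained 30 min at RT in the dark in 1 ml 0.1% sodium citrate with 0.05 mg PI and 50 µg RNase. Sub-G1, G0/G1, S and G2/M percentages by flow cytometry.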
Background: A flow cytometer gives signals particle by particle.

The mark [5] stands for this setting: 24 h, read-out: IC50 U-87MG 24 hours.
Setting [6] is: 48 h, read-out: IC50 U-87MG 48 hours.
Setting [7] is: 24 h, read-out: IC50 AGO1522 24 hours.
Where [8] appears, read: 48 h, read-out: IC50 AGO1522 48 hours.

Turning to `CC(=O)O[C@H]1C(=O)[C@@]2(C)[C@H]([C@H](OC(=O)c3ccccc3)[C@]3(O)C[C@H](OC(=O)[C@H](O)[C@@H](NC(=O)c4ccccc4)c4ccccc4)C(C)=C1C3(C)C)[C@]1(OC(C)=O)CO[C@@H]1C[C@@H]2O` [Paclitaxel, reference compound], the IC50 worked out at 17.4 ± 0.85 µM in the assay with U-87MG cells [1] (setting [5]), 42.2 ± 0.78 µM with U-87MG cells [1] (setting [6]), 42.9 ± 1.42 µM in the assay with AGO1522 cells (setting [7]) and 25.8 ± 1.09 µM in the assay on AGO1522 cells (setting [8]).
“5-(6-bromo-2-chloroquinolin-3-yl)-9a-hydroxy-8,8-dimethyl-4-nitro-2,3,5,5a,7,8,9,9a-octahydroimidazo[1,2-a]quinolin-6(1H)-one [5c]”: the “caspase 3 activation compared to unexposed cells” value in assay [2] is recorded as “significant increase”. For the same compound, the “level of ROS compared to unexposed cells” value in assay [3] is recorded as “significantly higher”. Further, the “effects on normal skin cells of AGO1522” value in the assay on AGO1522 cells (AGO1522 cells, in words) is “minimal effects”. In addition, the “cells in G1” value in the assay on U-87MG cells [4] amounted to 41%.
As for `O=c1[nH]c(O)c(C2C([N+](=O)[O-])=C3NCCN3c3nc4cc(Cl)ccc4cc32)c(=O)[nH]1` (stereo not drawn) [5e, 5-(9-chloro-4-nitro-1,2,3,5-tetrahydrobenzo[g]imidazo[1,2-a] [1,8]naphthyridin-5-yl) -6-hydroxypyrimidine-2,4 (1H, 3H) -dione], the IC50 is 22.6 ± 0.84 µM in the assay on U-87MG cells [1] (setting [5]), 16.3 ± 1.03 µM in the assay on U-87MG cells [1] (setting [6]), 43 ± 0.89 µM in the assay on AGO1522 cells (setting [7]) and 22.9 ± 0.95 µM in the assay with AGO1522 cells (setting [8]).

The term IC50 denotes the point on the concentration scale where inhibition reaches its midpoint.
